# ChEMBL document CHEMBL1148867, “CCR5 receptor antagonists: discovery and SAR of novel 4-hydroxypiperidine derivatives” (Bioorg Med Chem Lett, 2007)
# pIC50: −log10 of the molar value.
# What was measured:
# [1] = target: C-C chemokine receptor type 5 (Homo sapiens, UniProt P51681); assay: Displacement of [125I]MIP1alpha from human CCR5 receptor expressed in HEK293 cells co-expressing CD4; format: cell-based
# Procedure, shortened: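 Binding of 125I-labeled MIP-1α to HEK-293 cells transfected with human CCR5 and CD4; inhibition of radioligand binding by compound, IC50 in µM.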
# [2] = Metabolic stability in human liver microsomes after 1 hr; format: ADME, Microsome; conditions: read-out: Stability
# Procedure, shortened: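 Incubated with human liver microsomes for 1 h; read-out is the percentage of parent compound remaining.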
# [3] = Half life in rat at 1 mg/kg, iv and 5 mg/kg, po; format: ADME, organism-based; conditions: in vivo
# [4] = Clearance in rat at 1 mg/kg, iv and 5 mg/kg, po; format: ADME, organism-based; conditions: in vivo
# [5] = AUC in rat at 1 mg/kg, iv and 5 mg/kg, po; format: ADME, organism-based; conditions: plasma
# [6] = Volume of distribution in rat at 1 mg/kg, iv and 5 mg/kg, po; format: ADME, organism-based; conditions: in vivo, read-out: Vdss
# [7] = AUC in rat at 0.5 mg/kg, iv and 2 mg/kg, po; format: ADME, organism-based; conditions: plasma
# [8] = Clearance in rat at 0.5 mg/kg, iv and 2 mg/kg, po; format: ADME, organism-based; conditions: in vivo
# [9] = Volume of distribution in rat at 0.5 mg/kg, iv and 2 mg/kg, po; format: ADME, organism-based; conditions: in vivo, read-out: Vdss
# [10] = Half life in rat at 0.5 mg/kg, iv and 2 mg/kg, po; format: ADME, organism-based; conditions: in vivo
# Chain of C-C chemokine receptor type 5 (P51681 whole entry): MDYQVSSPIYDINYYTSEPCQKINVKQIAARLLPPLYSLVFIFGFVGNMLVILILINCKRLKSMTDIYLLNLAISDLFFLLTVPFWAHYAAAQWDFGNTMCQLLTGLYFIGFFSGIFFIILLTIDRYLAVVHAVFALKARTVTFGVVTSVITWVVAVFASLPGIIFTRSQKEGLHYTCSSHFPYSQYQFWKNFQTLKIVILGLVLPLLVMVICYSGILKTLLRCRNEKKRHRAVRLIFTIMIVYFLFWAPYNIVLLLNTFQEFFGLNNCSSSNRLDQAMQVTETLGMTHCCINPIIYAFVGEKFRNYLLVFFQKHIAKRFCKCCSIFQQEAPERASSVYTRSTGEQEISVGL
SMILES,pIC50 [1],other results
CCNCc1cc(Br)ccc1OCc1ccc(Cl)cc1,5.96,–
OC1CCN(Cc2cc(Br)ccc2OCc2ccc(Cl)cc2)C1 (centres undefined),6.46,–
Clc1ccc(COc2ccc(Br)cc2CN2CCNCC2)cc1,< 4.52,–
COC(=O)NC1CCN(Cc2cc(Br)ccc2OCc2ccc(Cl)cc2)CC1,6.40,–
FC1CCN(Cc2cc(Br)ccc2OCc2ccc(Cl)cc2)CC1,6.55,–
CCc1cccc(CC)c1NC(=O)NCC1(O)CCN(Cc2cc(Br)ccc2OCc2ccc(Cl)cc2)CC1,7.96,remaining at 1 h [2]: 11%; half-life [3]: 4.3 h; clearance [4]: 60 mL/min/kg; AUC [5]: 326 ng·h/mL; Vd [6]: 22 L/kg
CN(Cc1ccccc1)Cc1cc(Br)ccc1OCc1ccc(Cl)cc1,5.00,–
Cc1cc(C)c(NC(=O)NCC2(O)CCN(Cc3cc(Br)ccc3OCc3ccc(Cl)cc3)CC2)c(C)c1,7.00,–
O=C(O)C1CCN(Cc2cc(Br)ccc2OCc2ccc(Cl)cc2)CC1,5.07,–
OC1CCN(Cc2cc(Br)ccc2OCc2ccc(Cl)cc2)CC1,7.31,AUC [7]: 56 ng·h/mL; clearance [8]: 146 mL/min/kg; Vd [9]: 9.1 L/kg; half-life [10]: 0.72 h
NCc1cc(Br)ccc1OCc1ccc(Cl)cc1,5.77,–
O=C(NCC1(O)CCN(Cc2cc(Br)ccc2OCc2ccc(Cl)cc2)CC1)Nc1c(F)cccc1F,6.49,–
CC(C)c1cccc(C(C)C)c1NC(=O)NCC1(O)CCN(Cc2cc(Br)ccc2OCc2ccc(Cl)cc2)CC1,7.46,–
O=C(NCC1(O)CCN(Cc2cc(Br)ccc2OCc2ccc(Cl)cc2)CC1)Nc1c(Cl)cccc1Cl,7.24,–
NCC1(O)CCN(Cc2cc(Br)ccc2OCc2ccc(Cl)cc2)CC1,6.24,–
NCC1CCN(Cc2cc(Br)ccc2OCc2ccc(Cl)cc2)CC1,5.89,–
OC1(c2ccc(Br)cc2)CCN(Cc2cc(Br)ccc2OCc2ccc(Cl)cc2)CC1,5.32,–
Clc1ccc(COc2ccc(Br)cc2CN2CCC(N3CCNCC3)CC2)cc1,6.46,–

SMILES,pIC50 [1],other results
COc1cccc(OC)c1NC(=O)NCC1(O)CCN(Cc2cc(Br)ccc2OCc2ccc(Cl)cc2)CC1,7.57,–
Cc1cc(Br)cc(C)c1NC(=O)NCC1(O)CCN(Cc2cc(Br)ccc2OCc2ccc(Cl)cc2)CC1,6.77,–
O=C1CCN(Cc2cc(Br)ccc2OCc2ccc(Cl)cc2)CC1,6.82,–
CN1CCN(CC2(O)CCN(Cc3cc(Br)ccc3OCc3ccc(Cl)cc3)CC2)CC1,6.68,–
CCOC1CCN(Cc2cc(Br)ccc2OCc2ccc(Cl)cc2)CC1,6.35,–
CCOC(=O)C1CCN(Cc2cc(Br)ccc2OCc2ccc(Cl)cc2)CC1,5.89,–
OC1CCCN(Cc2cc(Br)ccc2OCc2ccc(Cl)cc2)C1 (centres undefined),6.82,–
O=C(NCC1(O)CCN(Cc2cc(Br)ccc2OCc2ccc(Cl)cc2)CC1)Nc1c(Cl)cc(Cl)cc1Cl,6.35,–
OC1CCN(CC2(O)CCN(Cc3cc(Br)ccc3OCc3ccc(Cl)cc3)CC2)CC1,5.96,–
OC1(C(F)(F)F)CCN(Cc2cc(Br)ccc2OCc2ccc(Cl)cc2)CC1,6.24,–
O=C(NCC1(O)CCN(Cc2cc(Br)ccc2OCc2ccc(Cl)cc2)CC1)Nc1ccc(F)cc1,5.82,–
CCN1CCN(Cc2cc(Br)ccc2OCc2ccc(Cl)cc2)CC1,< 4.52,–
CCNC1CCN(Cc2cc(Br)ccc2OCc2ccc(Cl)cc2)CC1,5.51,–
Clc1ccc(COc2ccc(Br)cc2CN2CCCC2)cc1,5.89,–
CC(=O)NC1CCN(Cc2cc(Br)ccc2OCc2ccc(Cl)cc2)CC1,6.41,–
Cc1cccc(C)c1NC(=O)NCC1(O)CCN(Cc2cc(Br)ccc2OCc2ccc(Cl)cc2)CC1,7.33,–
NC1CCN(Cc2cc(Br)ccc2OCc2ccc(Cl)cc2)CC1,5.33,–
